“And” between values parts separate entries of the source, which are not always exact repeats. Equal entries are not always repeated.
Columns and labels:
Type in all cases: functional
Mus musculus [1] = organism: Mus musculus; experiment: In vitro bone-reabsorbing activity was examined in fetal mouse calvaria prelabeled with 45 Ca at 120 nM concentration, Ca release
Procedure, shortened: (§1)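 Paired half fetal mouse calvaria, split along the midsagittal suture, were precultured 24 h at 37 °C under 5% CO₂ in air in BGJ medium containing 1 mg/mL bovine serum albumin. Halves were then moved to fresh medium with or without derivative for 6 more days. Bones were digested overnight in HCl, and ⁴⁵Ca in the medium and bone was counted. ⁴⁵Ca release % = medium/(medium+bone)×100, reported as treated/control ratio. Student's t test.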

Mus musculus [2] = organism: Mus musculus; experiment: In vitro bone-reabsorbing activity was examined in fetal mouse calvaria prelabeled with 45 Ca at 12 nM concentration, Ca release; procedure, shortened: as §1
Mus musculus [3] = organism: Mus musculus; experiment: In vitro bone-resorbing activity was examined in fetal mouse calvaria prelabeled with 45Ca at 1.2 nM concentration; procedure, shortened: as §1
Mus musculus [4] = organism: Mus musculus; experiment: In vitro bone-resorbing activity was examined in fetal mouse calvaria prelabeled with 45Ca at 12 nM concentration; procedure, shortened: as §1
Mus musculus [5] = organism: Mus musculus; experiment: In vitro bone-resorbing activity was examined in fetal mouse calvaria prelabeled with 45Ca at 120 nM concentration; procedure, shortened: as §1
Mus musculus [6] = organism: Mus musculus; experiment: In vitro bone-reabsorbing activity was examined in fetal mouse calvaria prelabeled with 45 Ca at 1.2 nM concentration, Ca release; procedure, shortened: as §1

Structure (SMILES)	T/C (Mus musculus [1])	T/C (Mus musculus [2])	T/C (Mus musculus [3])	T/C (Mus musculus [4])	T/C (Mus musculus [5])	T/C (Mus musculus [6])
C[C@H](CCCC(C)(C)O)C1CCC2/C(=C/C3OOCC4=C3C[C@@H](O)CC4)CCCC21C (stereo partly drawn)	2.43	1.61				
C[C@H](CCCC(C)(C)O)C1CCC2/C(=C/c3occ4c3CC(O)CC4)CCCC21C (stereo partly drawn)			1.05 and 0.98	1.63	2.64	
C=C1CC[C@H](O)C/C1=C/C=C1\CCC[C@]2(C)[C@@H]([C@H](C)CCCC(C)(C)O)CC[C@@H]12 [CALCIFEDIOL ANHYDROUS]	1.74	1.33				1

From ChEMBL document CHEMBL1123085, “Mechanism of the differentiating action of 25-hydroxyvitamin D3 endoperoxides in human myeloid leukemia cells (HL-60)” (1985)
